Experimental data published in ChEMBL document CHEMBL1828528, “Acyclic nucleoside thiophosphonates as potent inhibitors of HIV and HBV replication” (Eur J Med Chem, 2011).

Experiments:
[1] = system: Human immunodeficiency virus 1; assay: Antiviral activity against HIV1 clade B isolate 2056 infected in human H9 cells assessed as inhibition of viral replication; format: functional, organism-based; details: Human immunodeficiency virus 1, clade B isolate 2056, H9
How it was run: (§1)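 H9 cells infected with HIV-1 clinical isolates of clades A, B, C, D, A/E, F and G, in the presence of graded compound concentrations. EC50 is the concentration reducing viral replication by 50%.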

[2] = system: Human immunodeficiency virus 1; assay: Antiviral activity against HIV1 clade A/E isolate 2165 infected in human H9 cells assessed as inhibition of viral replication; format: functional, organism-based; details: Human immunodeficiency virus 1, clade A/E isolate 2165, H9; how it was run: as §1
[3] = Cytotoxicity against human HepAD38 cells; format: cell-based
[4] = system: Human immunodeficiency virus 1; assay: Antiviral activity against 125 TCID50 wild type HIV1 LAI infected in human H9 cells assessed as reduction in viral replication measured on day 7 post infection by reverse transcriptase activity; format: functional, organism-based; details: Human immunodeficiency virus 1, LAI, H9, 168 h
How it was run: (§2)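 PHA-P-activated PBMC (1.5 × 10^5; donor cells stimulated 3 days with 1 μg/mL PHA-P plus 5 IU/mL IL-2) or H9 cells (5 × 10^5) in RPMI-1640/10% FCS. Cells pre-treated 30 min with graded compound concentrations, then infected with HIV-1 LAI (100 or 125 TCID50). Supernatant RT activity read on day 7. EC50 from quadratic fit of % inhibition; triplicates, PBMC repeated with a second donor.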

[5] = system: Human immunodeficiency virus 1; assay: Antiviral activity against HIV1 clade G isolate 3187 infected in human H9 cells assessed as inhibition of viral replication; format: functional, organism-based; details: Human immunodeficiency virus 1, clade G isolate 3187, H9; how it was run: as §1
[6] = Cytotoxicity against […]-activated human H9 cells on day 7 by MTT assay; format: cell-based
How it was run: (§3)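 Uninfected PHA-P-activated PBMC and H9 cells exposed to graded compound concentrations. Viability by MTT on day 7. CC50 from quadratic fit of % viability against concentration; triplicates.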

[7] = system: Human immunodeficiency virus 1; assay: Antiviral activity against HIV1 clade C isolate 2914 infected in human H9 cells assessed as inhibition of viral replication; format: functional, organism-based; details: Human immunodeficiency virus 1, clade C isolate 2914, H9; how it was run: as §1
[8] = (§4) Cytotoxicity against human CEM cells; format: cell-based, CCRF-CEM; details: CCRF-CEM (CEM) cells
How it was run: (§5)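 Mock-infected CEM cells cultured alongside the anti-HIV assay with compound dilutions for 4 days at 37 °C. CC50 is the concentration inhibiting CEM cell proliferation by 50%.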

[9] = system: Human alphaherpesvirus 2; assay: Antiviral activity against Herpes simplex virus type 2 G infected in HEL cells assessed as inhibition of virus-induced cytopathic effect; format: functional, organism-based; details: Human alphaherpesvirus 2, strain G
How it was run: (§6)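 Confluent HEL cell monolayers inoculated with 100 CCID50 of virus. Compounds added after a 1–2 h adsorption period. Virus-induced cytopathic effect scored microscopically at 3 days post infection as % of untreated controls. EC50 derived from graphical plots.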

[10] = Cytotoxicity against […]-activated human PBMC on day 7 by MTT assay; format: cell-based; how it was run: as §3
[11] = system: Human immunodeficiency virus 1; assay: Antiviral activity against HIV1 clade C isolate 4110 infected in human H9 cells assessed as inhibition of viral replication; format: functional, organism-based; details: Human immunodeficiency virus 1, clade C isolate 4110, H9; how it was run: as §1
[12] = system: Human alphaherpesvirus 1; assay: Antiviral activity against Herpes simplex virus type 1 KOS infected in HEL cells assessed as inhibition of virus-induced cytopathic effect; format: functional, organism-based; details: Human alphaherpesvirus 1, KOS; how it was run: as §6
[13] = system: Hepatitis B virus; assay: Antiviral activity against Hepatitis B virus infected in human HepAD38 cells assessed as reduction in viral DNA level after 6 days by real time quantitative PCR analysis; format: functional, organism-based; details: HePAD38, 144 h
How it was run: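 Tetracycline-regulated HepAD38 cells (5 × 10^5) induced after 2–3 days by PBS wash and feeding with medium lacking tetracycline and G418, with or without compound. Medium changed at day 3. Intracellular HBV DNA quantified by TaqMan Q-PCR at day 6 post induction against a full-genome plasmid standard curve, expressed as % of untreated. Actives retested.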

[14] = system: Human immunodeficiency virus 1; assay: Antiviral activity against 100 TCID50 wild type HIV1 LAI infected in human PBMC assessed as reduction in viral replication measured on day 7 post infection by reverse transcriptase activity; format: functional, organism-based; details: Human immunodeficiency virus 1, LAI, 168 h; how it was run: as §2
[15] = system: Human immunodeficiency virus 1; assay: Antiviral activity against HIV1 clade B isolate 2101 infected in human H9 cells assessed as inhibition of viral replication; format: functional, organism-based; details: Human immunodeficiency virus 1, clade B isolate 2101, H9; how it was run: as §1
[16] = system: Human alphaherpesvirus 1; assay: Antiviral activity against TK-deficient and ACR-resistant Herpes simplex virus type 1 KOS infected in HEL cells assessed as inhibition of virus-induced cytopathic effect; format: functional, organism-based; details: Human alphaherpesvirus 1, KOS; how it was run: as §6
[17] = system: Human immunodeficiency virus 1; assay: Antiviral activity against HIV1 clade B isolate 1722 infected in human H9 cells assessed as inhibition of viral replication; format: functional, organism-based; details: Human immunodeficiency virus 1, clade B isolate 1722, H9; how it was run: as §1
[18] = system: Human immunodeficiency virus 1; assay: Antiviral activity against 100 TCID50 wild-type Human immunodeficiency virus 1 3B infected in CEM cells assessed as inhibition of syncytia formation after 4 days by microscopic analysis; format: functional, organism-based; details: CCRF-CEM, 96 h
How it was run: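 Human CEM cells (~3 × 10^5 cells/cm3) infected with 100 CCID50/mL HIV-1 IIIB and seeded into wells holding compound dilutions. After 4 days at 37 °C, giant-cell (syncytium) formation was scored microscopically. EC50 is the concentration inhibiting syncytia formation by 50%.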

[19] = system: Human immunodeficiency virus 1; assay: Antiviral activity against HIV1 clade F isolate 2338 infected in human H9 cells assessed as inhibition of viral replication; format: functional, organism-based; details: Human immunodeficiency virus 1, clade F isolate 2338, H9; how it was run: as §1
[20] = system: Human immunodeficiency virus 2; assay: Antiviral activity against 100 TCID50 wild-type Human immunodeficiency virus type 2 ROD infected in C8166 cells assessed as inhibition of syncytia formation after 4 days by microscopic analysis; format: functional, organism-based; details: Human immunodeficiency virus 2, ISOLATE ROD, C8166, 96 h
[21] = system: Vaccinia virus; assay: Antiviral activity against Vaccinia virus infected in HEL cells assessed as inhibition of virus-induced cytopathic effect; format: functional, organism-based; details: Orthopoxvirus vaccinia; how it was run: as §6
[22] = Cytotoxicity against human HEL cells assessed as alteration in cellular morphology by microscopic analysis; format: cell-based
How it was run: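 Uninfected confluent Vero, CrFK, HEL or HeLa cultures incubated with serial compound dilutions (up to 200 μM) for the same period as the antiviral assays. Minimal toxic concentration is the lowest giving microscopically detectable alteration of cell morphology.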

[23] = system: Human immunodeficiency virus 1; assay: Antiviral activity against 6250 TCID50 wild type HIV1 LAI infected in human H9 cells assessed as reduction in viral replication measured on day 7 post infection by reverse transcriptase activity; format: functional, organism-based; details: Human immunodeficiency virus 1, LAI, H9, 168 h
How it was run: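 H9 cells in RPMI-1640/10% FCS given graded compound concentrations, then infected with a high inoculum of 6250 TCID50 HIV-1 LAI. Supernatant reverse transcriptase activity measured on day 7 post infection. EC50 taken as the concentration giving 50% reduction of viral replication.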

[24] = Cytotoxicity against human HuH7 cells; format: cell-based; details: Huh-7 cells
[25] = system: Human immunodeficiency virus 1; assay: Antiviral activity against HIV1 clade D isolate 1649 infected in human H9 cells assessed as inhibition of viral replication; format: functional, organism-based; details: Human immunodeficiency virus 1, clade D isolate 1649, H9; how it was run: as §1
[26] = system: Human immunodeficiency virus 1; assay: Antiviral activity against HIV1 clade A isolate 4113 infected in human H9 cells assessed as inhibition of viral replication; format: functional, organism-based; details: Human immunodeficiency virus 1, clade A isolate 4113, H9; how it was run: as §1
[27] = molecular target: Human immunodeficiency virus type 1 reverse transcriptase (Human immunodeficiency virus 1, UniProt Q72547); assay: Inhibition of wild-type HIV1 subtype B reverse transcriptase assessed as incorporation of [3H]dTTP
How it was run: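 Recombinant clade B HIV-1 WT RT p66/p51, co-expressed with protease in E. coli, affinity-purified and active-site titrated. Diphosphate forms assayed on activated calf thymus DNA with [3H]dTTP. Aliquots spotted in duplicate on DE81 discs, washed with ammonium formate pH 8.0 and ethanol, then scintillation counted. IC50 averaged over ≥3 independent experiments.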

[28] = system: Hepatitis B virus; assay: Antiviral activity against Hepatitis B virus infected in human HuH7 cells assessed as reduction in viral DNA level treated day 3 to day 8 post transfection by real time quantitative PCR analysis; format: functional, organism-based; details: Huh-7
[29] = system: CCRF-CEM; assay: as §4; format: cell-based; details: ccrf-cem; how it was run: as §5

SMILES	EC50 [1] [µM]	EC50 [2] [µM]	CC50 [3] [µM]	EC50 [4] [µM]	EC50 [5] [µM]	EC50 [7] [µM]	EC50 [9] [µM]	CC50 at 7 day [10] [µM]	EC50 [11] [µM]	EC50 [12] [µM]	EC50 [14] [µM]	EC50 [15] [µM]	EC50 [16] [µM]	EC50 [17] [µM]	EC50 [18] [µM]	EC50 [19] [µM]	EC50 [20] [µM]	EC50 [21] [µM]	MCC [22] [µM]	IC50 [27] [µM]	also measured
C[C@H](Cn1cnc2c(N)ncnc21)OCP(=O)(O)O [TENOFOVIR ANHYDROUS]	1.25	0.51	> 150	0.23	0.15	0.34	> 200	> 100	0.83	> 200	3.4	0.24	> 200	0.69	4.1	0.04	7.1	> 200	> 200	–	CC50 at 7 day [6]: > 100 µM; CC50 [8]: > 250 µM; EC50 [13]: 2.3 µM; EC50 [23]: 8.3 µM; CC50 [24]: > 150 µM; EC50 [25]: 0.1 µM; EC50 [26]: 5.61 µM
C[C@H](Cn1cnc2c(N)ncnc21)OCP(=O)(O)OP(=O)(O)OP(=O)(O)O	–	–	–	–	–	–	–	–	–	–	–	–	–	–	–	–	–	–	–	11.3	–
Nc1ncnc2c1ncn2CCOCP(=O)(O)OP(=O)(O)OP(=O)(O)O	–	–	–	–	–	–	–	–	–	–	–	–	–	–	–	–	–	–	–	7	–
C[C@H](Cn1cnc2c(N)ncnc21)OCP(=O)(S)OP(=O)(O)OP(=O)(O)O (stereo not given in full)	–	–	–	–	–	–	–	–	–	–	–	–	–	–	–	–	–	–	–	13.9	–
Nc1ncnc2c1ncn2CCOCP(=O)(S)OP(=O)(O)OP(=O)(O)O (stereo not given)	–	–	–	–	–	–	–	–	–	–	–	–	–	–	–	–	–	–	–	6.8	–
Nc1ncnc2c1ncn2CCOCP(=O)(O)O [ADEFOVIR]	1.02	0.32	> 150	1.1	0.22	1.45	20	> 30	2.74	89	3.2	3.51	20	1.85	5.5	0.19	7	> 200	> 200	–	EC50 [28]: 6 µM; CC50 [29]: 85 µM; EC50 [23]: 7.9 µM; CC50 [24]: > 150 µM; EC50 [25]: 0.32 µM; EC50 [26]: 17.8 µM
